Only some compounds are listed: those with a hit (about 4.7% of all), similar ones and a draw of the others.
MT1-MMP act inh – blocks activation of human MT1-MMP; P50281; HT1080 RFP-PRO-GFP cells, GFP/RFP ratio fluorescence, overnight; percent of plate control window, DMSO zero; GFP/RFP ratio change, % at 20 µM; 360,000 compounds, 0.061% hits; AID 651647;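 active = GFP/RFP ratio change of at least 30% with cell ATP level not reduced by more than half and red fluorescence within 50% of control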
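Material: RFP-PRO-GFP reporter HT1080 cells. Dosing: single-point 20 µM compound, 1% DMSO. Controls: DMSO and RFP-L50D-GFP cell wells. Timing: cells overnight before dosing, compound overnight, 37 °C, 5% CO2. Measure: GFP/RFP fluorescence ratio.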
ADAM17 inh – ADAM17 inhibition, QFRET primary screen | P78536 | recombinant ADAM17, EDANS/DABCYL FRET peptide cleavage | inhibition, % at 6.95 µM | AID 720648 | 370,000 compounds, 0.83% hits;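 active = inhibition above the mean of compounds lying between control limits plus 3 SD, set per campaign, cut at about 8.5% in these data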;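 also: 0% = DMSO-only wells as the low control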
Target sequence (P78536 215-824 limits assumed): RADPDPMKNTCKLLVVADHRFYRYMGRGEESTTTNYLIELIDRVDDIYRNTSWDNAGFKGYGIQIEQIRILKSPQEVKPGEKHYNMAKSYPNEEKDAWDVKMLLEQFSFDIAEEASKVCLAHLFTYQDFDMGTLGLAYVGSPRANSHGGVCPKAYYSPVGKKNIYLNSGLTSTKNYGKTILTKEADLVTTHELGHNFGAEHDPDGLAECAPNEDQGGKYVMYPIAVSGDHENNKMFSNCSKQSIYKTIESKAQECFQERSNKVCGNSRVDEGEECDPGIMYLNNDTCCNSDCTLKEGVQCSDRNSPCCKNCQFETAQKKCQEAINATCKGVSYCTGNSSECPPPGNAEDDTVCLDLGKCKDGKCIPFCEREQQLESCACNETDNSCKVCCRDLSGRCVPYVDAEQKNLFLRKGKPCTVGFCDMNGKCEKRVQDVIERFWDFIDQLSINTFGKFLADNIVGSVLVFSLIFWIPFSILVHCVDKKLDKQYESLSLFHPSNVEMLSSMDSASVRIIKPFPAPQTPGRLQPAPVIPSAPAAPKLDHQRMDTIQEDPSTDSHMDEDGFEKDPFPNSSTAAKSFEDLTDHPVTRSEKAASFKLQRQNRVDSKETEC
SKN-1 block – blocks SKN-1 activity in C. elegans. 360,000 compounds, 0.49% hits. C. elegans VP596 Pgst-4::GFP/RFP ratio, acrylamide-induced, 24 h. inhibition, % at 21.8 µM;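 active = interference check ratio from 0.5 to 1.5 plus GFP to RFP signal ratio inhibition reaching or exceeding a fixed threshold, cut at about 30% in these data, passing the limit was not always enough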
NR3A LBD binder – modulates the human NR3A ligand-binding domain; Tm shift relative to glycine control, % at 25 µM; 340,000 compounds, 2.5% hits; NR3A LBD differential scanning fluorimetry, Tm shift; 0% = protein alone, 100% = glycine-bound protein; AID 1259313;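 active = melting temperature shift of at least 10% of the positive control shift, at one fixed dose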
MPTP block – blocks calcium-induced mitochondrial swelling | 360,000 compounds, 1.4% hits | isolated mouse mitochondria, Ca2+ swelling absorbance, 30 min | inhibition, % at 10 µM | AID 602449;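 active = inhibition of 50% or more, scaled per plate between neutral and stimulator controls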;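 also: 0% = DMSO wells given calcium and 100% = 1 mM EGTA wells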
ADAM10 inh – ADAM10 inhibition, QFRET primary screen. O14672. inhibition, % at 7 µM. recombinant ADAM10, EDANS/DABCYL FRET peptide cleavage, 3 h. 370,000 compounds, 0.62% hits;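 active = inhibition above a per-campaign cutoff equal to the mean of compounds falling between control-based bounds plus 3 SD, cut at about 20% in these data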;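 also: 0% = DMSO wells while the 100% control is not disclosed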
* marks the source's active call; other numbers are inactive results.

How did CCOc1cccc(C(=O)Nc2ccc3[nH]ncc3c2)c1 do in these assays?
MT1-MMP act inh: 2; ADAM17 inh: -4; SKN-1 block: -7; NR3A LBD binder: 15*; MPTP block: 3; ADAM10 inh: -6

What do the screens show for `CCOc1ccc(NC(=O)NCCN2C(C)CCCC2C)cc1` (stereo not drawn)?
MT1-MMP act inh: 8; ADAM17 inh: -5; SKN-1 block: -13; NR3A LBD binder: -1; MPTP block: -2; ADAM10 inh: -2

How did COc1ccc(C(=O)C2CCCN(C(=O)C3CCOCC3)C2)cc1OC (stereo not drawn) do in these assays?
MT1-MMP act inh: -5; ADAM17 inh: -1; SKN-1 block: 11; NR3A LBD binder: 5; MPTP block: 0; ADAM10 inh: -5

What do the screens show for `O=C(CCN1CCN(S(=O)(=O)c2ccc(Cl)cc2)CC1)Nc1ccc(F)cc1`?
MT1-MMP act inh: 2; ADAM17 inh: 1; SKN-1 block: 46*; NR3A LBD binder: -3; MPTP block: -1; ADAM10 inh: -3

How did Cn1c(COc2ccc(Cl)cc2)nnc1SCC(=O)Nc1ccc2c(c1)CCC2 do in these assays?
MT1-MMP act inh: -1; ADAM17 inh: 0; SKN-1 block: 0; NR3A LBD binder: -8; MPTP block: 2; ADAM10 inh: -1

Results for COc1ccc(C(=O)Nc2cccc(NC(=O)c3cccs3)c2)cc1 ?
MT1-MMP act inh: 2; ADAM17 inh: -3; SKN-1 block: 2; NR3A LBD binder: 8; MPTP block: 0; ADAM10 inh: -5

Results for Cc1ccccc1NC(=O)c1sc(Cl)nc1-c1ccccc1 ?
MT1-MMP act inh: 7; ADAM17 inh: -4; SKN-1 block: 9; NR3A LBD binder: 2; MPTP block: -1; ADAM10 inh: 4

What do the screens show for `COc1ccc(C(=O)NCCn2cc(SCC(=O)Nc3cc(C)on3)c3ccccc32)cc1OC`?
MT1-MMP act inh: 4; ADAM17 inh: -2; SKN-1 block: 2; NR3A LBD binder: 1; MPTP block: -1; ADAM10 inh: -2

Results for CCOC(=O)c1sc(NC(=O)C(CC)OC(=O)C(CC(C)C)NC(=O)c2ccccc2)nc1C (stereo not drawn) ?
MT1-MMP act inh: -9; ADAM17 inh: 2; SKN-1 block: 17; NR3A LBD binder: -3; MPTP block: 1; ADAM10 inh: 0

Results for Cc1ccc(NC(=O)CCNS(=O)(=O)c2cc(Br)cnc2N)cc1Cl ?
MT1-MMP act inh: 7; ADAM17 inh: -2; SKN-1 block: -18; NR3A LBD binder: 30*; MPTP block: 3; ADAM10 inh: -9

How did CCN(CC)CCNc1cccc2sc3ccccc3c(=O)c12 do in these assays?
MT1-MMP act inh: -9; ADAM17 inh: 0; SKN-1 block: 1; MPTP block: 1; ADAM10 inh: -16

How did N#CC1C(=O)c2ccccc2C1c1ccccc1 (stereo not drawn) do in these assays?
MT1-MMP act inh: 4; ADAM17 inh: -4; SKN-1 block: 11; NR3A LBD binder: 20*; MPTP block: 0; ADAM10 inh: -16

What do the screens show for `O=C(N/N=C\c1ccc(Cl)cc1)c1sccc1-n1cccc1`?
MT1-MMP act inh: 2; ADAM17 inh: -4; SKN-1 block: -17; NR3A LBD binder: -15; MPTP block: 1; ADAM10 inh: -2

What do the screens show for `COc1ccc(-n2nc(C(=O)N(C)C3CCCCC3)c3ccccc3c2=O)c(OC)c1`?
MT1-MMP act inh: 1; ADAM17 inh: -5; SKN-1 block: 34; NR3A LBD binder: -1; MPTP block: -1; ADAM10 inh: 5

Results for O=C(/C=C/Nc1ccc(F)c(Cl)c1)c1ccco1 ?
MT1-MMP act inh: -2; ADAM17 inh: -5; SKN-1 block: 75*; NR3A LBD binder: -5; MPTP block: 0; ADAM10 inh: -5

What do the screens show for `Cc1ccc2oc(=O)cc(/C=C/c3ccccc3)c2c1`?
MT1-MMP act inh: -1; ADAM17 inh: -5; SKN-1 block: 10; NR3A LBD binder: 18*; MPTP block: 25; ADAM10 inh: -9
